pKi: −log10 of the molar value. Active and inactive are the calls of the source. The calls are words filed in the database; no cut-off is given here.
How the values were obtained:
[1] = Inhibition of FLT3 ITD-W51 mutant (unknown origin) incubated for 120 mins by ADP-glo based luminescence assay; set-up: species or system Homo sapiens
[2] = target: Receptor-type tyrosine-protein kinase FLT3 (Homo sapiens) (UniProt P36888); experiment: Inhibition of FLT3-mediated signalling pathway in human MV4-11 cells assessed as inhibition of S6RP phosphorylation upto 20 x GI50 concentration incubated for 6 hrs by western blot analysis; format: cell-based
Method in brief: (§1)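 Cells lysed in phosphate lysis buffer with protease inhibitors and protein quantified. Western blots probed phospho and total STAT5, AKT, ERK, S6RP and eIF4E, plus full-length and cleaved PARP and caspase-3, with β-actin as loading control. At least two independent experiments.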

U-937 [3] = experiment: Induction of apoptosis in human U937 cells assessed as necrotic cells at 1 x GI50 concentration incubated for 24 hrs by annexin V-FITC and propidium iodide staining based flow cytometry (reference value: 1.10 %); format: functional
U-937 [4] = experiment: Induction of apoptosis in human U937 cells assessed as necrotic cells at 20 x GI50 concentration incubated for 48 hrs by annexin V-FITC staining based flow cytometry (reference value: 1.16 %); format: functional
MV4-11 [5] = experiment: Induction of apoptosis in human MV4-11 cells assessed as necrotic cells at 10 x GI50 concentration incubated for 48 hrs by annexin V-FITC and propidium iodide staining based flow cytometry (reference value: 0.45 %); format: functional
[6] = target: T1, Receptor-type tyrosine-protein kinase FLT3 (Homo sapiens, UniProt P36888); experiment: Inhibition of wild type FLT3 (unknown origin) using Glu/Tyr peptide substrate incubated for 120 mins measured after 40 mins incubation under dark by ADP-glo based luminescence assay
T1 sequence (P36888 whole entry): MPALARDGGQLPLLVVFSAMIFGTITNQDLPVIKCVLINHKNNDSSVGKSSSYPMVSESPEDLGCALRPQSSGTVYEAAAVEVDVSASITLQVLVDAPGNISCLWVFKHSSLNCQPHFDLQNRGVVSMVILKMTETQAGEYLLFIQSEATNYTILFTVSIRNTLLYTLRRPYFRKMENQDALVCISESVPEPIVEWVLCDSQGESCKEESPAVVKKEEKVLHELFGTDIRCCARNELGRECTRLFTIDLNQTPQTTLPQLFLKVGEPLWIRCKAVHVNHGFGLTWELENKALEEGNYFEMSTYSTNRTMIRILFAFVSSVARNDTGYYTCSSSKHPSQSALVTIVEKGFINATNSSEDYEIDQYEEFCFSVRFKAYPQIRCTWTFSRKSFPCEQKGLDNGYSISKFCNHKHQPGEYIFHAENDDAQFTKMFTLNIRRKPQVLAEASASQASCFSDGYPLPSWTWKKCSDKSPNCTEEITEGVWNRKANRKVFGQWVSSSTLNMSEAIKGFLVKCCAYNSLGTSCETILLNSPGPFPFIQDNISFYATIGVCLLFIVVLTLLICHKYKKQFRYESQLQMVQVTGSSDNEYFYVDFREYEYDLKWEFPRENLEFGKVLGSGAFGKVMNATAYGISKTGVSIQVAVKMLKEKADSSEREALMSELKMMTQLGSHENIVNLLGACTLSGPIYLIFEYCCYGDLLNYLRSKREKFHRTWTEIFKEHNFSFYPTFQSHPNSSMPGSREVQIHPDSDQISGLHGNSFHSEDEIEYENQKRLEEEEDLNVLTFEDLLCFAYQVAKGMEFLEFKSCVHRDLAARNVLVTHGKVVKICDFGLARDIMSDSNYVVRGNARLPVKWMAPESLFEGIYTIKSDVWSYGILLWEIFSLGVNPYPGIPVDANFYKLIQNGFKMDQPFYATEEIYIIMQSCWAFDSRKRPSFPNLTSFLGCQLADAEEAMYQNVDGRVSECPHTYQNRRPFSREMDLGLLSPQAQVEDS
Method in brief: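 In-house ADP-Glo assay with poly(Glu,Tyr) 4:1 substrate in 40 mM Tris pH 7.5, 20 mM MgCl2, 50 µM DTT, 0.1 mg/mL BSA. Kinase at 20 nM. ADP-Glo reagent 40 min in the dark, detection reagent 30–40 min, then luminescence. Ki was derived from IC50 by Cheng-Prusoff.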

[7] = target: Receptor-type tyrosine-protein kinase FLT3 (Homo sapiens) (UniProt P36888); experiment: Inhibition of FLT3-mediated signalling pathway in human U-937 cells assessed as inhibition of ERK phosphorylation upto 20 x GI50 concentration incubated for 6 hrs by western blot analysis; format: cell-based; method in brief: as §1
[8] = target: Receptor-type tyrosine-protein kinase FLT3 (Homo sapiens, UniProt P36888, F594-R595INSR); experiment: Inhibition of FLT3 F594_R595insR mutant (unknown origin) incubated for 120 mins by ADP-glo based luminescence assay
[9] = target: Receptor-type tyrosine-protein kinase FLT3 (Homo sapiens) (UniProt P36888); experiment: Inhibition of FLT3-mediated signalling pathway in human MV4-11 cells assessed as increase in caspase 3 expression upto 20 x GI50 concentration incubated for 6 hrs by western blot analysis; format: cell-based; method in brief: as §1
MV4-11 [10] = experiment: Induction of apoptosis in human MV4-11 cells assessed as viable cells at 5 x GI50 concentration incubated for 24 hrs by annexin V-FITC and propidium iodide staining based flow cytometry (reference value: 84.68 %); format: functional
U-937 [11] = experiment: Induction of apoptosis in human U937 cells assessed as viable cells at 5 x GI50 concentration incubated for 48 hrs by annexin V-FITC staining based flow cytometry (reference value: 86.25 %); format: functional
U-937 [12] = experiment: Induction of apoptosis in human U937 cells assessed as early apoptotic cells at 5 x GI50 concentration incubated for 48 hrs by annexin V-FITC staining based flow cytometry (reference value: 2.78%); format: functional
MV4-11 [13] = experiment: Induction of apoptosis in human MV4-11 cells assessed as viable cells at 20 x GI50 concentration incubated for 24 hrs by annexin V-FITC and propidium iodide staining based flow cytometry (reference value: 84.68 %); format: functional

For `CC(=O)N1CCN(c2ccc(Nc3nccc(-c4cn(C)c5ncccc45)n3)cc2)CC1`, the pKi [1] was 7.08, the inhibition [2] was “Active” and the Activity (U-937 [3]) was 1.42%. It also gave an Activity (U-937 [4]) of 1.73%, an Activity (MV4-11 [5]) of 1.48% and a pKi [6] of 8.05. For the same compound, the inhibition [7] was “Active”, the pKi [8] was 7.27 and the Activity [9] was “Active”. For the same compound, the Activity (MV4-11 [10]) was 79.81%, the Activity (U-937 [11]) was 88.11% and the Activity (U-937 [12]) was 2.55%. It also gave an Activity (MV4-11 [13]) of 73.52%.
